Data from ChEMBL document CHEMBL5705890, “Antitumor activity of an allosteric inhibitor of centromere-associated protein-E” (Proc Natl Acad Sci U S A, 2010).

Tests used:
Type in all cases: functional
COLO-320-HSR = experiment: Anticancer activity against human COLO 320HSR cells assessed as cell growth inhibition measured after 72 hrs by DAPI staining based analysis
In short: (§1)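 Cells were seeded, and DNA content at 24 h after seeding (T0) was read by imaging of fixed, DAPI-stained cells. Cells were then exposed to a range of drug concentrations for a further 72 h (T72) and DNA content was read again. T72 values were normalized to T0, and GI50 was taken from curve fits as the concentration giving 50% growth inhibition relative to T0 and Ymax.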

HuP-T4 = experiment: Anticancer activity against human HuP-T4 cells assessed as cell growth inhibition measured after 72 hrs by DAPI staining based analysis
HEC-1-A = experiment: Anticancer activity against human HEC-1-A cells assessed as cell doubling measured for 72 hrs by DAPI staining based analysis
M14 = experiment: Anticancer activity against human M14 cells assessed as cell doubling measured for 72 hrs by DAPI staining based analysis
SNU-5 [1] = experiment: Anticancer activity against human SNU-5 cells assessed as cell growth inhibition measured after 72 hrs by DAPI staining based analysis
SW1417 = experiment: Anticancer activity against human SW1417 cells assessed as cell growth inhibition measured after 72 hrs by DAPI staining based analysis
[2] = Anticancer activity against human BM-1604 cells assessed as cell doubling measured for 72 hrs by DAPI staining based analysis
SF-295 = experiment: Anticancer activity against human SF-295 cells assessed as cell doubling measured for 72 hrs by DAPI staining based analysis
SNB-19 = experiment: Anticancer activity against human SNB-19 cells assessed as cell doubling measured for 72 hrs by DAPI staining based analysis
HOS = experiment: Anticancer activity against human HOS cells assessed as cell doubling measured for 72 hrs by DAPI staining based analysis
NCI/ADR-RES = experiment: Anticancer activity against human NCI/ADR-RES cells assessed as cell growth inhibition measured after 72 hrs by DAPI staining based analysis
Caov-3 cell line = experiment: Anticancer activity against human Caov-3 cells assessed as cell doubling measured for 72 hrs by DAPI staining based analysis
A-431 [3] = experiment: Anticancer activity against human A-431 cells assessed as cell growth inhibition measured after 72 hrs by DAPI staining based analysis
In short: (§2)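 Cells were seeded and, after 24 h, DNA content was read as T0. Cells were then exposed to varying drug concentrations for a further 72 h (T72). Fixed cells were DAPI-stained and DNA content measured by automated imaging. T72 values were normalized to T0. GI50 is the concentration giving 50% growth inhibition between T0 and Ymax, obtained by curve fitting.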

NCI-H716 = experiment: Anticancer activity against human NCI-H716 cells assessed as cell doubling measured for 72 hrs by DAPI staining based analysis
AN3-CA = experiment: Anticancer activity against human AN3-CA cells assessed as cell growth inhibition measured after 72 hrs by DAPI staining based analysis; in short: as §2
T84 = experiment: Anticancer activity against human T84 cells assessed as cell doubling measured for 72 hrs by DAPI staining based analysis
HCC1143 = experiment: Anticancer activity against human HCC1143 cells assessed as cell growth inhibition measured after 72 hrs by DAPI staining based analysis
In short: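 Cells seeded, DAPI-stained DNA content of fixed cells read by imaging 24 h after seeding (T0), and again after a further 72 h exposure to a range of drug concentrations (T72). T72 values were normalized to T0. Curve fits gave the concentration producing 50% growth inhibition relative to T0 and Ymax (GI50).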

SNU-475 = experiment: Anticancer activity against human SNU-475 cells assessed as cell growth inhibition measured after 72 hrs by DAPI staining based analysis
G-402 = experiment: Anticancer activity against human G-402 cells assessed as cell doubling measured for 72 hrs by DAPI staining based analysis
HT-29 = experiment: Antitumor activity against human HT-29 cells in xenograft model assessed as tumor growth delay at 125 mg/kg relative to control
HCC1954 = experiment: Anticancer activity against human HCC1954 cells assessed as cell doubling measured for 72 hrs by DAPI staining based analysis
NCI-H187 = experiment: Anticancer activity against human NCI-H187 cells assessed as cell doubling measured for 72 hrs by DAPI staining based analysis
SW756 = experiment: Anticancer activity against human SW756 cells assessed as cell growth inhibition measured after 72 hrs by DAPI staining based analysis
639-V = experiment: Anticancer activity against human 639-V cells assessed as cell doubling measured for 72 hrs by DAPI staining based analysis
BHT-101 = experiment: Anticancer activity against human BHT-101 cells assessed as cell doubling measured for 72 hrs by DAPI staining based analysis
A204 = experiment: Anticancer activity against human A204 cells assessed as cell doubling measured for 72 hrs by DAPI staining based analysis
SCC-15 = experiment: Anticancer activity against human SCC-15 cells assessed as cell doubling measured for 72 hrs by DAPI staining based analysis
SNU-16 = experiment: Anticancer activity against human SNU-16 cells assessed as cell doubling measured for 72 hrs by DAPI staining based analysis
BeWo = experiment: Anticancer activity against human BeWo cells assessed as cell doubling measured for 72 hrs by DAPI staining based analysis
SW48 = experiment: Anticancer activity against human SW48 cells assessed as cell doubling measured for 72 hrs by DAPI staining based analysis
SNU-5 [4] = experiment: Anticancer activity against human SNU-5 cells assessed as cell doubling measured for 72 hrs by DAPI staining based analysis
MC-IXC = experiment: Anticancer activity against human MC-IXC cells assessed as cell growth inhibition measured after 72 hrs by DAPI staining based analysis
MCF7 = experiment: Antitumor activity against human MCF7 cells in xenograft model assessed as tumor growth delay at 62.5 mg/kg relative to control
CHL-1 = experiment: Anticancer activity against human CHL-1 cells assessed as cell growth inhibition measured after 72 hrs by DAPI staining based analysis; in short: as §1
NCI-H460 = experiment: Antitumor activity against human NCI-H460 cells in xenograft model assessed as tumor growth delay at 62.5 mg/kg relative to control
A-431 [5] = experiment: Anticancer activity against human A-431 cells assessed as cell doubling measured for 72 hrs by DAPI staining based analysis
A 172 = experiment: Anticancer activity against human A-172 cells assessed as cell growth inhibition measured after 72 hrs by DAPI staining based analysis; in short: as §2
C3A = experiment: Anticancer activity against human C3A cells assessed as cell growth inhibition measured after 72 hrs by DAPI staining based analysis; in short: as §1
SF-539 = experiment: Anticancer activity against human SF-539 cells assessed as cell growth inhibition measured after 72 hrs by DAPI staining based analysis
THP-1 = experiment: Anticancer activity against human THP-1 cells assessed as cell doubling measured for 72 hrs by DAPI staining based analysis
NCI-H1299 = experiment: Antitumor activity against human NCI-H1299 cells in xenograft model assessed as difference between median time to endpoint time of treated versus control group at 125 mg/kg

In the case of CC(C)Oc1ccc(C(=O)N[C@H](CNC(=O)CN(C)C)Cc2ccc(-c3cn4cccc([C@H](C)O)c4n3)cc2)cc1Cl [GSK-923295A], the GI50 (COLO-320-HSR) is reported as 153 nM, the GI50 (HuP-T4) is reported as 158 nM and the Activity (HEC-1-A) is reported as 2.67. It also gave an Activity (M14) of 2.27, a GI50 (SNU-5 [1]) of 88 nM and a GI50 (SW1417) of 29 nM. It also gave an Activity [2] of 2.38, an Activity (SF-295) of 2.3 and an Activity (SNB-19) of 2.56. It also gave an Activity (HOS) of 3.65, a GI50 (NCI/ADR-RES) of 3960 nM and an Activity (Caov-3 cell line) of 2.17. The GI50 (A-431 [3]) was 21 nM, the Activity (NCI-H716) was 1.41 and the GI50 (AN3-CA) was 23 nM. For the same compound, the Activity (T84) was 2.77, the GI50 (HCC1143) was 27 nM and the GI50 (SNU-475) was 26 nM. It also gave an Activity (G-402) of 1.76, an Activity (HT-29) of 39% and an Activity (HCC1954) of 2.04. It also gave an Activity (NCI-H187) of 2.08, a GI50 (SW756) of 35 nM and an Activity (639-V) of 3.86. The Activity (BHT-101) was 2.09, the Activity (A204) was 1.46 and the Activity (SCC-15) was 2.38. For the same compound, the Activity (SNU-16) was 2.92, the Activity (BeWo) was 2.95 and the Activity (SW48) was 2.44. The Activity (SNU-5 [4]) was 1.47, the GI50 (MC-IXC) was 27 nM and the Activity (MCF7) was 20%. The GI50 (CHL-1) was 24 nM, the Activity (NCI-H460) was 87% and the Activity (A-431 [5]) was 2.95. It also gave a GI50 (A 172) of 27 nM, a GI50 (C3A) of 54 nM and a GI50 (SF-539) of 28 nM. The Activity (THP-1) was 1.38 and the Time (NCI-H1299) was 16.8 days.
